Data on seven molecules can be found in ChEMBL document CHEMBL4024779, “Novel Terminal Bipheny-Based Diapophytoene Desaturases (CrtN) Inhibitors as Anti-MRSA/VISR/LRSA Agents with Reduced hERG Activity” (J Med Chem, 2018).

The subject of data set [1] is Trichophyton mentagrophytes. Put plainly: In vitro antifungal activity against Trichophyton mentagrophytes after 7 days by serial dilution method. Conditions: 168 h. The data set is classed as functional.
In data set [2] the test system is Nannizzia gypsea. Put plainly: In vitro antifungal activity against Microsporum gypseum after 7 days by serial dilution method. The data set is classed as functional. Conditions: 168 h.
Data set [3] relates to Trichophyton verrucosum. Put plainly: In vitro antifungal activity against Trichophyton verrucosum after 7 days by serial dilution method. In kind it is functional. Conditions: 168 h.
In data set [4] the test system is Trichophyton rubrum. Briefly: In vitro antifungal activity against Trichophyton rubrum after 7 days by serial dilution method. In kind it is functional. Conditions: 168 h.
The target in data set [5] is T1, 4,4'-diapophytoene desaturase (4,4'-diaponeurosporene-forming) (Staphylococcus aureus (strain Mu50 / ATCC 700699)) (UniProt Q99R76).
T1 sequence (whole entry): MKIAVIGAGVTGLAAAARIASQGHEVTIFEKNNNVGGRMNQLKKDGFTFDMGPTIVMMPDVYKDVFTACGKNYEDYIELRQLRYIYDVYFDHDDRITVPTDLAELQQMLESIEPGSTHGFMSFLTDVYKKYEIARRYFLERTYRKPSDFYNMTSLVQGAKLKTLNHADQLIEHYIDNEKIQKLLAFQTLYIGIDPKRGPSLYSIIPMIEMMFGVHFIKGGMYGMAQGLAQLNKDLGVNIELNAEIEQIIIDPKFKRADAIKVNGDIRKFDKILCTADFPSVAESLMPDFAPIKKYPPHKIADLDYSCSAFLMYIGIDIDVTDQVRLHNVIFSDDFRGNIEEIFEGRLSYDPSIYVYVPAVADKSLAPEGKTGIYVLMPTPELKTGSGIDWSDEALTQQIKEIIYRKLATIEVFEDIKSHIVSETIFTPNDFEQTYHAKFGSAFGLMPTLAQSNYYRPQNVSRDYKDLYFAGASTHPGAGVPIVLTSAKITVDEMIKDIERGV
Put plainly: Inhibition of CrtN in methicillin-resistant Staphylococcus aureus Mu50 assessed as increase in H2O2-induced bacterial death by measuring survival rate at preincubated for 24 hrs followed by H2O2 addition measured after 30 mins by serial dilution method (reference value: 29.0%). Conditions: Staphylococcus aureus subsp. aureus Mu50. In short, it runs like this: (§1)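 Bacteria pretreated with 1 µM inhibitor or mock; N-acetylcysteine-treated cells served as control. Cells then exposed to 1.5% H2O2, and percent survival determined.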

Data set [6] concerns the target T2, 4,4'-diapophytoene desaturase (4,4'-diaponeurosporene-forming) (Staphylococcus aureus (strain USA300)) (UniProt Q2FDU6).
T2 sequence (whole entry): T1 sequence (whole entry)
Put plainly: Inhibition of CrtN in methicillin-resistant Staphylococcus aureus LAC USA300 assessed as increase in H2O2-induced bacterial death by measuring survival rate preincubated for 24 hrs followed by H2O2 addition measured after 30 mins by serial dilution method (reference value: 29.0%). In a few lines:
as §1

The target of data set [7] is T3, 4,4'-diapophytoene desaturase (4,4'-diaponeurosporene-forming) (Staphylococcus aureus (strain MW2)) (UniProt Q8NUQ6).
T3 sequence (whole entry): T1 sequence (whole entry) with R500Q
Briefly: Inhibition of CrtN in methicillin-resistant Staphylococcus aureus USA400 MW2 assessed as increase in H2O2-induced bacterial death by measuring survival rate preincubated for 24 hrs followed by H2O2 addition measured after 30 mins by serial dilution method (reference value: 28.7%). The conditions noted are these: Staphylococcus aureus subsp. aureus MW2. In a few lines: as §1

The subject of data set [8] is Staphylococcus aureus. Put plainly: Chemo-sensitization activity in non-pigmented Staphylococcus aureus Newman assessed as increase in H2O2-induced bacterial death by measuring survival rate pre-incubated for 24 hrs followed by H2O2 addition measured after 30 mins by serial dilution method (reference value: 33.3%). The data set is classed as functional. In a few lines:
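S. aureus Newman was pre-incubated with 1 µM compound, with N-acetylcysteine as antioxidant control, or mock-treated. Cells were then exposed to 1.5% H2O2. Percent bacterial survival was compared with the mock-treated culture.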

The target in data set [9] is T4, 4,4'-diapophytoene desaturase (4,4'-diaponeurosporene-forming) (Staphylococcus aureus (strain Mu50 / ATCC 700699), UniProt Q99R76).
T4 sequence (Q99R76 whole entry): T1 sequence (whole entry)
Put plainly: Inhibition of CrtN in methicillin-resistant Staphylococcus aureus Mu50 assessed as reduction in staphyloxanthin levels after 48 hrs by spectrophotometric method-based pigment inhibition assay. Also on record: species or system Staphylococcus aureus subsp. aureus Mu50.

Data set [10] concerns the target T5, 4,4'-diapophytoene desaturase (4,4'-diaponeurosporene-forming) (Staphylococcus aureus (strain MW2), UniProt Q8NUQ6).
T5 sequence (Q8NUQ6 whole entry): T1 sequence (whole entry) with R500Q
Put plainly: Inhibition of CrtN in methicillin-resistant Staphylococcus aureus USA400 MW2 assessed as reduction in staphyloxanthin levels after 48 hrs by spectrophotometric method-based pigment inhibition assay. More on the design: species or system Staphylococcus aureus subsp. aureus MW2.

Data set [11] in a line: Inhibition of CrtN in methicillin-resistant Staphylococcus aureus NRS271 assessed as reduction in staphyloxanthin levels after 48 hrs by spectrophotometric method-based pigment inhibition assay.
The target in data set [12] is T6, 4,4'-diapophytoene desaturase (4,4'-diaponeurosporene-forming) (Staphylococcus aureus (strain Newman), UniProt O07855).
T6 sequence (O07855 whole entry): T1 sequence (whole entry)
Briefly: Inhibition of Staphylococcus aureus Newman 6His-tagged CrtN expressed in Escherichia coli BL21 (DE3)/pET28a::CrtN assessed as reduction in staphyloxanthin levels using diapophytoene as substrate after overnight incubation by spectrophotometric analysis. More on the design: species or system Staphylococcus aureus subsp. aureus str. Newman.

Data set [13] addresses T7, 4,4'-diapophytoene desaturase (4,4'-diaponeurosporene-forming) (Staphylococcus aureus (strain USA300), UniProt Q2FDU6).
T7 sequence (Q2FDU6 whole entry): T1 sequence (whole entry)
Put plainly: Inhibition of CrtN in methicillin-resistant Staphylococcus aureus LAC USA300 assessed as reduction in staphyloxanthin levels after 48 hrs by spectrophotometric method-based pigment inhibition assay.

Data set [14] is described as follows: Aqueous solubility of compound after 24 hrs by HPLC method. The data set is classed as physicochemical.
The target of data set [15] is Voltage-gated inwardly rectifying potassium channel KCNH2 (Homo sapiens, UniProt Q12809). Put plainly: Inhibition of human ERG expressed in CHO cells at -80 mV holding potential after 3 mins by QPatch test. The data set is classed as cell-based. (In general: In patch-clamp work, channel activity is measured electrically.)
Voltage-gated inwardly rectifying potassium channel KCNH2, sequence (Q12809 whole entry): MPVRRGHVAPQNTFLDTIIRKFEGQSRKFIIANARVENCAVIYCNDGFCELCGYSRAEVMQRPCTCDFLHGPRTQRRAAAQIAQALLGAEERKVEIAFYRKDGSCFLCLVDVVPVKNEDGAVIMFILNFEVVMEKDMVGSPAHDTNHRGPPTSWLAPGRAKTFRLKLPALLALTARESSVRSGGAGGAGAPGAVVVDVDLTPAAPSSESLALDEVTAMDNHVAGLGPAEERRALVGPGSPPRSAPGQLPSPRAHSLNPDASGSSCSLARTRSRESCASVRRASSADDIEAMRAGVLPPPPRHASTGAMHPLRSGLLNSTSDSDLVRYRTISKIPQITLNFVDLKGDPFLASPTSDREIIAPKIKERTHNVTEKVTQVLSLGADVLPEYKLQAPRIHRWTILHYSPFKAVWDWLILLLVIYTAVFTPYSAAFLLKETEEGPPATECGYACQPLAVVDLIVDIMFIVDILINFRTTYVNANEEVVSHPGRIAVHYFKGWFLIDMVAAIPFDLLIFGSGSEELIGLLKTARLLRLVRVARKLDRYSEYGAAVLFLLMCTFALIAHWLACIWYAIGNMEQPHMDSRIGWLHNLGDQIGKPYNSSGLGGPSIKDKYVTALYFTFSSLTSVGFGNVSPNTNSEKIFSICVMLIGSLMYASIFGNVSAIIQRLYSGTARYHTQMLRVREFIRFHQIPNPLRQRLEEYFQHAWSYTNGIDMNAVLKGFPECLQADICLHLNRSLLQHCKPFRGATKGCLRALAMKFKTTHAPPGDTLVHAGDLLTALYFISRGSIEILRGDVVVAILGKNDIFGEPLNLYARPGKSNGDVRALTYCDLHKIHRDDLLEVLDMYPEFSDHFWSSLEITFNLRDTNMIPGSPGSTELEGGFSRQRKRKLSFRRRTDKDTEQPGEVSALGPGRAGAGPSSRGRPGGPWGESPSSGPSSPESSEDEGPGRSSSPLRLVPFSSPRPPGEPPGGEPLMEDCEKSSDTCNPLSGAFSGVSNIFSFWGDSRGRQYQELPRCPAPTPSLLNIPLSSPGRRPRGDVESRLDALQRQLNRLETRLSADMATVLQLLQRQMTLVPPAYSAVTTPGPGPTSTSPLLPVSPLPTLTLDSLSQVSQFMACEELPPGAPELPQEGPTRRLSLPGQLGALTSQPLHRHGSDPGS
Data set [16] deals with T6, 4,4'-diapophytoene desaturase (4,4'-diaponeurosporene-forming). Put plainly: Inhibition of CrtN in Staphylococcus aureus Newman assessed as reduction in staphyloxanthin levels after 48 hrs by spectrophotometric method-based pigment inhibition assay. More on the design: species or system Staphylococcus aureus subsp. aureus str. Newman.
Data set [17] relates to HepG2. Briefly: Cytotoxicity against human HepG2 cells after 43 hrs by Alamar blue dye-based fluorescence assay. In kind it is cell-based. The conditions noted are these: HepG2, 43 h. A general note: The colour change of resazurin is a common sign of viable cells or microbes.
A short description of data set [18]: Cytotoxicity against HEK293 cells after 43 hrs by Alamar blue dye-based fluorescence assay. In kind it is cell-based. Conditions: human.
In data set [19] the test system is Staphylococcus aureus. Put plainly: In vivo anti-virulence activity against methicillin-resistant Staphylococcus aureus LRSA202 infected in BALB/c mouse model assessed as reduction in bacterial load in heart at 0.1 mg bid for 3.5 days administered intraperitoneally 6 hrs post infection by serial dilution method relative to control. In kind it is functional, organism-based. In a few lines:
(§2)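 Mice were infected by retro-orbital injection with LRSA56 (5.0 × 10^7 CFU) or LRSA202 (7.0 × 10^7 CFU). Compound was given intraperitoneally 6 h after infection. […] Log10 CFU was counted in kidneys and hearts, with groups compared by two-tailed Mann-Whitney test.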

Data set [20] relates to Staphylococcus aureus. Put plainly: In vivo anti-virulence activity against methicillin-resistant Staphylococcus aureus LRSA202 infected in BALB/c mouse model assessed as reduction in bacterial load in kidney at 0.4 mg bid for 3.5 days administered intraperitoneally 6 hrs post infection by serial dilution method relative to control. In kind it is functional, organism-based. In a few lines: as §2

Data set [21] concerns Staphylococcus aureus. Put plainly: In vivo anti-virulence activity against Staphylococcus aureus Mu50 infected in BALB/c mouse model assessed as reduction in bacterial load in kidney at 0.4 mg bid for 4.5 days administered […] 6 hrs post infection by serial dilution method relative to control. The data set is classed as functional, organism-based.
Data set [22] has as its system Staphylococcus aureus. Briefly: In vivo anti-virulence activity against methicillin-resistant Staphylococcus aureus LRSA202 infected in BALB/c mouse model assessed as reduction in bacterial load in heart at 0.4 mg bid for 3.5 days administered intraperitoneally 6 hrs post infection by serial dilution method relative to control. In kind it is functional, organism-based. In a few lines: as §2

Data set [23] has as its system Staphylococcus aureus. Put plainly: In vivo anti-virulence activity against methicillin-resistant Staphylococcus aureus LRSA202 infected in BALB/c mouse model assessed as reduction in bacterial load in kidney at 0.1 mg bid for 3.5 days administered intraperitoneally 6 hrs post infection by serial dilution method relative to control. The data set is classed as functional, organism-based. In a few lines:
as §2

Data set [24] concerns Staphylococcus aureus. Put plainly: In vivo anti-virulence activity against methicillin-resistant Staphylococcus aureus Mu50 infected in BALB/c mouse model assessed as reduction in bacterial load in heart at 0.4 mg bid for 4.5 days administered intraperitoneally 6 hrs post infection by serial dilution method. In kind it is functional, organism-based.
Data set [25] has as its system Staphylococcus aureus. Briefly: In vivo anti-virulence activity against Staphylococcus aureus NRS271 infected in BALB/c mouse model assessed as reduction in bacterial load in kidney at 0.4 mg bid for 4.5 days administered orally 6 hrs post infection by serial dilution method relative to control. The data set is classed as functional, organism-based.
Data set [26] relates to Staphylococcus aureus. Put plainly: In vivo anti-virulence activity against methicillin-resistant Staphylococcus aureus NRS271 infected in BALB/c mouse model assessed as reduction in bacterial load in heart at 0.4 mg bid for 4.5 days administered intraperitoneally 6 hrs post infection by serial dilution method. The data set is classed as functional, organism-based.
For data set [27], the system named is Staphylococcus aureus. Briefly: In vivo anti-virulence activity against methicillin-resistant Staphylococcus aureus LRSA56 infected in BALB/c mouse model assessed as reduction in bacterial load in heart at 0.4 mg bid for 3.5 days administered intraperitoneally 6 hrs post infection by serial dilution method relative to control. In kind it is functional, organism-based. In a few lines: as §2

For data set [28], the system named is Staphylococcus aureus. Put plainly: In vivo anti-virulence activity against methicillin-resistant Staphylococcus aureus LRSA56 infected in BALB/c mouse model assessed as reduction in bacterial load in kidney at 0.4 mg bid for 3.5 days administered intraperitoneally 6 hrs post infection by serial dilution method relative to control. The data set is classed as functional, organism-based. In a few lines: as §2

Changes are numbered by the printed parent chain. ≈ marks a conversion by molar mass, not a printed value. Calls of active or inactive are those of the source. The rule behind the calls is not given here.

Turning to `CC(=O)N1CCN(c2ccc(OCC3COC(Cn4ccnc4)(c4ccc(Cl)cc4Cl)O3)cc2)CC1` (centres undefined) [KETOCONAZOLE], the MIC80 (usually the lowest concentration that inhibits either 80% of growth or 80% of the strains tested, depending on the study) in data set [1] is 0.0625 mg/L (≈ 0.118 µM); in data set [2], 2 mg/L (≈ 3.76 µM); in [3] it was 0.0625 mg/L (≈ 0.118 µM); in data set [4], 0.5 mg/L (≈ 0.941 µM).

Regarding `CC(=O)N[C@@H](CS)C(=O)O` [ACETYLCYSTEINE], the Survival in [5] was found to be 53%; in data set [6], 52%; in [7], 54.3%; in data set [8], 51.3%.

Turning to `CN(C/C=C/c1ccc(C(F)(F)F)cc1)Cc1cccc2ccoc12.Cl`, the MIC80 in data set [1] was over 64 mg/L; in data set [2], 32 mg/L; in data set [3], over 64 mg/L; in data set [4], 16 mg/L. The IC50 (usually the concentration that gives 50% inhibition) is 0.0004 µM in [9]; 0.0034 µM in data set [10]; 0.0067 µM in data set [11]; 0.3 µM in data set [12]; 0.0055 µM in data set [13]; 3.7 µM in data set [15]. In addition, in [14], the solubility (in general, the dissolved amount per volume that the medium holds) at 24 h was 10 mg/mL.

For `CN(C/C=C/c1ccc(Br)cc1)Cc1coc2ccccc12`, the IC50 worked out at 0.0025 µM in data set [16] and 33 µM in [17]. For the same molecule, half-maximal cytotoxicity in data set [18] (CC50 at 43 h) was put at 41.9 µM.

For `CN(C/C=C/c1ccc(Cl)cc1)Cc1coc2ccccc12`, the results for the IC50 in data set [16] and in data set [17] were 0.0049 µM and 60.2 µM, respectively. Besides, the CC50 (usually the concentration giving 50% cytotoxicity) at 43 h in data set [18] stood at 42.1 µM.

Consider `CC(=O)NC[C@H]1CN(c2ccc(N3CCOCC3)c(F)c2)C(=O)O1`, for which the outcome in data set [19], in [20], in [21], in [22], in [23] and in data set [24] was Active. For the same molecule, the result in data set [25] and in data set [26] was Active.

With `CN[C@H](CC(C)C)C(=O)N[C@H]1C(=O)N[C@@H](CC(N)=O)C(=O)N[C@H]2C(=O)N[C@H]3C(=O)N[C@H](C(=O)N[C@H](C(=O)O)c4cc(O)cc(O)c4-c4cc3ccc4O)[C@H](O)c3ccc(c(Cl)c3)Oc3cc2cc(c3O[C@@H]2O[C@H](CO)[C@@H](O)[C@H](O)[C@H]2O[C@H]2C[C@](C)(N)[C@H](O)[C@H](C)O2)Oc2ccc(cc2Cl)[C@H]1O`, the result in data set [20], in data set [21], in data set [27], in data set [22], in [24] and in data set [28] was Active.
